Experimental data as given in ChEMBL document CHEMBL1154983, “Arylpiperazine-containing pyrrole 3-carboxamide derivatives targeting serotonin 5-HT(2A), 5-HT(2C), and the serotonin transporter as a potential antidepressant” (Bioorg Med Chem Lett, 2010).
One block for each molecule: values may come before it. Calls of active or inactive are those of the source. The calls are words filed in the database; no cut-off is given here.

Legend:
[1] = biological target: T1, 5-hydroxytryptamine receptor 2C (Homo sapiens, UniProt P28335); test: Displacement of [3H]mesulergine from human recombinant 5-HT2C receptor expressed in CHO-K1 cells after 60 mins by rapid filtration assay; type: cell-based
T1 sequence (P28335 whole entry): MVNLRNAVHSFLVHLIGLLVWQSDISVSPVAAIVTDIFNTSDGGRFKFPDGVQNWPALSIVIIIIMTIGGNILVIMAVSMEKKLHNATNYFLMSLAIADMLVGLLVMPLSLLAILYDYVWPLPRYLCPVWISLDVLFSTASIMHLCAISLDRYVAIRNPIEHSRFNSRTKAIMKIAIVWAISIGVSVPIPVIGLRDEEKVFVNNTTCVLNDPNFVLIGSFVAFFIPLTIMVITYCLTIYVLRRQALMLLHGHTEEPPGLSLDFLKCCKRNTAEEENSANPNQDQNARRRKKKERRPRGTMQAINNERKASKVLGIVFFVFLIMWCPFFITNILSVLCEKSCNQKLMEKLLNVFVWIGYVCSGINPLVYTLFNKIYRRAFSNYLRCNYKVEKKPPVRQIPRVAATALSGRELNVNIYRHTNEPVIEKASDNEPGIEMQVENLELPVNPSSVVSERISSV
How it was run: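 Frozen membranes were from CHO-K1 cells stably expressing human recombinant 5-HT2C, with 1.4 nM [3H]mesulergine. Buffer was 50 mM Tris–HCl pH 7.4, 4 mM CaCl2 and 0.1% ascorbic acid, with methiothepin for nonspecific binding. Incubation ran 60 min at 27 °C, stopped by rapid filtration through 0.5% PEI-presoaked glass-fibre filters.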

[2] = biological target: Sodium-dependent serotonin transporter (Homo sapiens, UniProt P31645); test: Displacement of [3H]imipramine from human SERT expressed in HEK293 cells after 30 mins by rapid filtration assay; type: cell-based
How it was run: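 Frozen membranes were from HEK293 cells expressing human SERT, with 4 nM [3H]imipramine in 50 mM Tris–HCl pH 7.4, 120 mM NaCl and 5 mM KCl. Unlabelled imipramine defined nonspecific binding. Incubation ran 30 min at 27 °C, terminated by rapid filtration through 0.5% PEI-presoaked glass-fibre filters.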

[3] = biological target: 5-hydroxytryptamine receptor 2A (Homo sapiens, UniProt P28223); test: Displacement of [3H]ketanserin from human recombinant 5-HT2A receptor expressed in CHO-K1 cells after 60 mins; type: cell-based
How it was run: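 Membranes were from CHO-K1 cells stably expressing 5-HT2A. Radioligand was at 1 nM, with mianserin defining nonspecific binding. Incubation ran 60 min at 27 °C in 50 mM Tris–HCl pH 7.4 with 4 mM CaCl2 and 0.1% ascorbic acid. Harvesting was by filtration through glass-fibre filters presoaked in 0.5% PEI.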

Mus musculus [4] = test: Antidepressant activity in mouse assessed as decrease in duration of immobility at 100 mg/kg, po during final 5 mins of the 6 mins session by forced swimming test; type: functional
How it was run: (§1)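 Mice swam 10 min in a 25-cm glass cylinder (10 cm diameter) holding 15 cm of water at 23 1 °C. Twenty-four hours later, drug was given po 60 min before retesting. Immobility (floating upright with only small movements keeping head above water) was totalled over the last 5 min of the 6-min test.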

Mus musculus [5] = test: Antidepressant activity in mouse assessed as decrease in duration of immobility at 10 mg/kg, po during final 5 mins of the 6 mins session by forced swimming test; type: functional; how it was run: as §1
[6] = biological target: 5-hydroxytryptamine receptor 7 (Homo sapiens, UniProt P34969); test: Inhibition of 5HT7 receptor
Rattus norvegicus [7] = test: Dose normalized AUC (0 to infinity) in rat at 1 mg/kg, iv; type: ADME, organism-based; design: dose 1 mg/kg, route intravenous; details: in vivo
How it was run: (§2)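 Rats dosed once with the HCl salt, either i.v. at 1 mg/kg (n = 2 or 3) or orally at 5 mg/kg (n = 3). Plasma and brain levels were followed to derive Cmax, Clast, Tmax, t1/2, AUC, dose-normalised AUC, oral bioavailability (F) and the brain/plasma ratio.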

[8] = AUC (0 to infinity) in rat at 1 mg/kg, iv; type: ADME, organism-based, Plasma; design: time infinity, dose 1 mg/kg, route intravenous; details: plasma; how it was run: as §2
Rattus norvegicus [9] = test: Clast in rat at 5 mg/kg, po; type: ADME, organism-based; design: dose 5 mg/kg, route oral; details: in vivo; how it was run: as §2
[10] = Half life in rat at 1 mg/kg, iv; type: ADME, organism-based; design: dose 1 mg/kg, route intravenous; details: in vivo; how it was run: as §2
[11] = Cmax in rat brain; type: ADME, organism-based; how it was run: as §2
[12] = AUC (0 to infinity) in rat at 5 mg/kg, po; type: ADME, organism-based; design: time infinity, dose 5 mg/kg, route oral; details: plasma; how it was run: as §2
[13] = Cmax in rat at 1 mg/kg, iv; type: ADME, organism-based; design: dose 1 mg/kg, route intravenous; details: in vivo; how it was run: as §2
Brain = test: Clast in rat brain; type: ADME, tissue-based; details: in vivo; how it was run: as §2
[14] = Tmax in rat at 5 mg/kg, po; type: ADME, organism-based; design: dose 5 mg/kg, route oral; details: in vivo; how it was run: as §2
Plasma = test: Clast in rat plasma; type: ADME, cell-free; how it was run: as §2
[15] = Half life in rat brain; type: ADME, tissue-based; how it was run: as §2
[16] = AUC in rat plasma; type: ADME, cell-free; how it was run: as §2
[17] = Tmax in rat plasma; type: ADME, cell-free; how it was run: as §2
[18] = Tmax in rat brain; type: ADME, tissue-based; how it was run: as §2
[19] = Half life in rat plasma; type: ADME, cell-free; how it was run: as §2
[20] = Elimination half life in rat at 5 mg/kg, po; type: ADME, organism-based; design: dose 5 mg/kg, route oral; details: in vivo, read-out: beta t1/2 (converted); how it was run: as §2
Rattus norvegicus [21] = test: Dose normalized AUCirlf in rat at 5 mg/kg, po; type: ADME, organism-based; design: dose 5 mg/kg, route oral; details: in vivo; how it was run: as §2
Rattus norvegicus [22] = test: Clast in rat at 1 mg/kg, iv; type: ADME, organism-based; design: dose 1 mg/kg, route intravenous; details: in vivo; how it was run: as §2
[23] = Cmax in rat at 5 mg/kg, po; type: ADME, organism-based; design: dose 5 mg/kg, route oral; details: in vivo; how it was run: as §2
[24] = Cmax in rat plasma; type: ADME, organism-based; how it was run: as §2
[25] = Ratio of drug level in brain to plasma in rat; type: ADME, cell-free; how it was run: as §2
[26] = AUC in rat brain; type: ADME, tissue-based; how it was run: as §2
[27] = Oral bioavailability in rat at 5 mg/kg; type: ADME, organism-based; details: in vivo; how it was run: as §2
Mus musculus [28] = test: Antidepressant activity in mouse assessed as decrease in duration of immobility at 50 mg/kg, po during final 5 mins of the 6 mins session by forced swimming test; type: functional, organism-based; design: dose 50 mg/kg
How it was run: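 Mice swim for 10 min in a 25-cm glass cylinder (10 cm diameter) holding 15 cm of water at 23 ± 1 °C. They are retested 24 h later for 6 min. Compound is suspended in 3% Tween 80 and given orally 60 min before the test. Total immobility time (floating upright, only small head-keeping movements) is scored over the last 5 min. Means ± S.E.M.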

Sequence of 5-hydroxytryptamine receptor 2A (P28223 whole entry): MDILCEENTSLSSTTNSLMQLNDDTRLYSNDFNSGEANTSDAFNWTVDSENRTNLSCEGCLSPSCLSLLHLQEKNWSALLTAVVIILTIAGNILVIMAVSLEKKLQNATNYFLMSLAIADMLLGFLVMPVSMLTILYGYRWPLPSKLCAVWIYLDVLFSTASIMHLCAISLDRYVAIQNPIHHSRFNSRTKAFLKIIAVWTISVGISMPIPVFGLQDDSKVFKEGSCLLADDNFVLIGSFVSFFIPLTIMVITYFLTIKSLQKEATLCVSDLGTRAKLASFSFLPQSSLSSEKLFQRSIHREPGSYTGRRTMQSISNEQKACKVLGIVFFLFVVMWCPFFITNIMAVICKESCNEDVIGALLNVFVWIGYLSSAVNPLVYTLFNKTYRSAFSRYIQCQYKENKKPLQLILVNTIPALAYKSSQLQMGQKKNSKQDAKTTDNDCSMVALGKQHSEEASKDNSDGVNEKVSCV
Sequence of Sodium-dependent serotonin transporter (P31645 whole entry): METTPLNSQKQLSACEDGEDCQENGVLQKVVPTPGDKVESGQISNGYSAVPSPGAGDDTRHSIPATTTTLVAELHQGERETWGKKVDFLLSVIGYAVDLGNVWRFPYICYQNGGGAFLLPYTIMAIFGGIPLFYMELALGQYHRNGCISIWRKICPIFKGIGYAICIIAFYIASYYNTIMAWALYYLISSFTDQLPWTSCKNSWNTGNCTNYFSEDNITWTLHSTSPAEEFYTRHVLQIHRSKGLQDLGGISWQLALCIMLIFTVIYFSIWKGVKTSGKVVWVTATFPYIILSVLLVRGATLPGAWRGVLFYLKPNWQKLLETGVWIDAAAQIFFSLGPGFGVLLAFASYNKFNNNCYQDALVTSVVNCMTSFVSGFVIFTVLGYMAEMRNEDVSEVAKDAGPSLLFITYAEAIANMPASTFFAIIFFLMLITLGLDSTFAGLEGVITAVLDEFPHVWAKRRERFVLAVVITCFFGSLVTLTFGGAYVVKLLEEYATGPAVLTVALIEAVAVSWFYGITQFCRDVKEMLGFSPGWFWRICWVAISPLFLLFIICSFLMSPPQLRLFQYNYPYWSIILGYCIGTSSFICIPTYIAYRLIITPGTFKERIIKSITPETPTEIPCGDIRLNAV
Sequence of 5-hydroxytryptamine receptor 7 (P34969 whole entry): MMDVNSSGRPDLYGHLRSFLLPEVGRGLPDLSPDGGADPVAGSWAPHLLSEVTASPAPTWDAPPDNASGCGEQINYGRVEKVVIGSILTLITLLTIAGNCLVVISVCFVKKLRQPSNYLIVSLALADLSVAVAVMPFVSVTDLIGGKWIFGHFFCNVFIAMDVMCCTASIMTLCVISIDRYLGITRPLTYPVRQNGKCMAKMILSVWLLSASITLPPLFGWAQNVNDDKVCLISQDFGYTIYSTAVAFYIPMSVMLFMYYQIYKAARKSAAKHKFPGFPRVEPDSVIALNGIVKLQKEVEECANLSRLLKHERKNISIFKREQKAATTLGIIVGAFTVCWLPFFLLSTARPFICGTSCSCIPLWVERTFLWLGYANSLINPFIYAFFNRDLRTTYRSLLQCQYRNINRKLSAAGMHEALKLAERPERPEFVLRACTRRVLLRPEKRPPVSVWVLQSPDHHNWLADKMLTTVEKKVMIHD

SMILES: Cc1c(C(=O)NCCCN2CCN(c3cccc(Cl)c3)CC2)cc(-c2ccccc2)n1Cc1ccccc1
- IC50 [1]: 1440 nM
- IC50 [2]: 235 nM
- IC50 [3]: 179 nM

SMILES: Cc1c(C(=O)NCCCN2CCN(c3cccc(Cl)c3Cl)CC2)cc(-c2ccccc2)n1N1CCCCC1
- Activity (Mus musculus [4]): Active
- Activity (Mus musculus [5]): inactive
- IC50 [6]: 493 nM

SMILES: CCn1c(-c2ccccc2)cc(C(=O)NCCCN2CCN(c3cccc(Cl)c3Cl)CC2)c1C
- Activity (Mus musculus [4]): <25%
- Activity (Mus musculus [5]): inactive

SMILES: Cc1cccc(N2CCN(CCCNC(=O)c3cc(-c4ccccc4)n(C)c3C)CC2)c1C
- Activity (Mus musculus [28]): Active

SMILES: Cc1c(C(=O)NCCCN2CCN(c3cccc(Cl)c3)CC2)cc(-c2ccccc2)n1C
- Activity (Mus musculus [4]): inactive

Results, then the molecule that gave them:

- AUC/dose (Rattus norvegicus [7]): 18.703 µg·min/mL
- AUC(0-inf) [8]: 312 ng·h/mL
- Clast (Rattus norvegicus [9]): 1 ng/mL
- half-life [10]: 2.82 h
- Cmax [11]: 30 ng/mL
- AUC(0-inf) [12]: 386 ng·h/mL
- Cmax [13]: 454 ng/mL
- Clast (Brain): 20 ng/mL
- Tmax [14]: 0.75 h
- Clast (Plasma): 40 ng/mL
- half-life [15]: 4.28 h
- AUC [16]: 240 ng·h/mL
- Tmax [17]: 1 h
- Tmax [18]: 2 h
- half-life [19]: 3.71 h
- half-life [20]: 3.14 h
- AUC/dose (Rattus norvegicus [21]): 4.63 µg·min/mL
- Clast (Rattus norvegicus [22]): 8 ng/mL
- Cmax [23]: 118 ng/mL
- Cmax [24]: 70 ng/mL
- Kp [25]: 34.5
- AUC [26]: 82.7 ng·h/mL
- bioavailability [27]: 24.8%
SMILES: Cc1c(C(=O)NCCCN2CCN(c3cccc(Cl)c3Cl)CC2)cc(-c2ccccc2)n1C.Cl

- IC50 [1]: 225 nM
- IC50 [2]: 76 nM
- IC50 [3]: 129 nM
SMILES: CCCn1c(-c2ccccc2)cc(C(=O)NCCCN2CCN(c3cccc(C)c3C)CC2)c1C

- IC50 [1]: 1600 nM
- IC50 [2]: 110 nM
- IC50 [3]: 333 nM
SMILES: Cc1c(C(=O)NCCCN2CCN(c3cccc(Cl)c3)CC2)cc(-c2ccccc2)n1CC(C)C

- IC50 [1]: 156 nM
- IC50 [2]: 57 nM
- IC50 [3]: 175 nM
SMILES: Cc1c(C(=O)NCCN2CCN(c3cccc(Cl)c3Cl)CC2)cc(-c2ccccc2)n1C
